# Assay results taken from ChEMBL document CHEMBL3877262, “Synthesis and antioxidant evaluation of desmethylxanthohumol analogs and their dimers” (Eur J Med Chem, 2017).
# Activity calls are given as the source filed them. The calls are words filed in the database; no cut-off is given here.
# Key:
# [1] = Antioxidant activity against H2O2-induced oxidative stress in rat PC12 cells assessed as viable cells at 100 uM pretreated for 0.5 hrs followed by H2O2 challenge measured after 2 hrs by MTT assay (reference value: 25.47%); assay type: functional; settings: PC-12, read-out: Activity
# Rattus norvegicus [2] = species on record: Rattus norvegicus; assay: Cytotoxicity against rat PC12 cells at 200 uM measured after 48 hrs by MTT assay; assay type: toxicity, cell-based; settings: pc-12, 48 h
# Rattus norvegicus [3] = species on record: Rattus norvegicus; assay: Cytotoxicity against rat PC12 cells at 100 uM measured after 48 hrs by MTT assay; assay type: toxicity, cell-based; settings: pc-12, 48 h
# [4] = Cytotoxicity against HUVEC measured after 48 hrs by MTT assay; assay type: toxicity, cell-based; settings: human, HUVEC cells
# How it was run: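 HUVECs were seeded at 5×10^3 cells/well for 24 h, then exposed to compounds dissolved in DMSO for 48 h. MTT (5 mg/ml) was added for 4 h, cells solubilized in DMSO and OD read at 490 nm. IC50 was derived from mean OD of triplicate tests.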
# PC-12 [5] = assay: Cytoprotective activity against H2O2-induced oxidative stress in rat PC12 cells assessed as early apoptotic cells at 10 uM pretreated for 0.5 hrs followed by H2O2 challenge measured after 2 hrs by Annexin-V-FITC/propidium iodide staining based flow cytometry (reference value: 1.1 %); assay type: functional
# PC-12 [6] = assay: Cytoprotective activity against H2O2-induced oxidative stress in rat PC12 cells assessed as lactate dehydrogenase release at 10 uM pretreated for 30 mins followed by H2O2 challenge measured after 2 hrs by spectrophotometric method (reference value: 479.77 U/L); assay type: functional
# PC-12 [7] = assay: Cytoprotective activity against H2O2-induced oxidative stress in rat PC12 cells assessed as necrotic cells at 10 uM pretreated for 0.5 hrs followed by H2O2 challenge measured after 2 hrs by Annexin-V-FITC/propidium iodide staining based flow cytometry (reference value: 2.4 %); assay type: functional
# [8] = Antioxidant activity assessed as ABTS radical scavenging activity measured after 10 mins by ABTS assay; assay type: functional
# How it was run: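 ABTS (10 mM in sodium acetate) oxidised with H2O2 and held 12 h in the dark. It was diluted to A650 0.70 and mixed with compound, shaken 30 s, and A650 read after 10 min. EC50 by nonlinear regression from three independent experiments.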
# PC-12 [9] = assay: Cytoprotective activity against H2O2-induced oxidative stress in rat PC12 cells assessed as morphological changes at 10 uM pretreated for 0.5 hrs followed by H2O2 challenge measured after 2 hrs; assay type: functional, cell-based
# How it was run: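 PC12 cells were handled as in the H2O2/MTT model: compound at 10 µM for 0.5 h, then H2O2 (100 µM) for 2 h. Morphology (shrinkage, blebbing) was viewed at 200×. Control cells received medium with 0.1% DMSO only. Gallic acid (10 µM) was the positive control.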
# [10] = Antioxidant activity against H2O2-induced oxidative stress in rat PC12 cells assessed as GSH level per gram of protein at 10 uM pretreated for 0.5 hrs followed by H2O2 challenge measured after 2 hrs by GSH peroxidase assay (reference value: 59.93 umol); assay type: functional, PC-12
# [11] = Antioxidant activity against H2O2-induced oxidative stress in rat PC12 cells assessed as 8-OHdG level at 10 uM pretreated for 0.5 hrs followed by H2O2 challenge measured after 2 hrs (reference value: 123.97 ng/L); assay type: functional, PC-12
# PC-12 [12] = assay: Cytoprotective activity against H2O2-induced oxidative stress in rat PC12 cells assessed as viable cells at 10 uM pretreated for 0.5 hrs followed by H2O2 challenge measured after 2 hrs by Annexin-V-FITC/propidium iodide staining based flow cytometry (reference value: 94.1 %); assay type: functional; settings: read-out: Activity
# [13] = Antioxidant activity assessed as vitamin-c equivalent measured after 20 mins by FRAP assay; assay type: functional
# PC-12 [14] = assay: Cytoprotective activity against H2O2-induced oxidative stress in rat PC12 cells assessed as late apoptotic cells at 10 uM pretreated for 0.5 hrs followed by H2O2 challenge measured after 2 hrs by Annexin-V-FITC/propidium iodide staining based flow cytometry (reference value: 2.3 %); assay type: functional
smiles,measurement,setting,value
CC1(C)C=Cc2c(O)c(Cc3c(O)c4c(c(C(=O)/C=C/c5ccc(O)cc5O)c3O)OC(C)(C)C=C4)c(O)c(C(=O)/C=C/c3ccc(O)cc3O)c2O1,viability at 100 µM,[1],43.4%
CC1(C)C=Cc2c(O)cc(O)c(C(=O)/C=C/c3cccc(O)c3O)c2O1,viability at 100 µM,[1],54.5%
CC1(C)C=Cc2c(O)cc(O)c(C(=O)/C=C/c3ccc(O)cc3)c2O1,Activity,Rattus norvegicus [2],Toxic
same,Activity,Rattus norvegicus [3],Toxic
same,IC50 at 48 h,[4],41.1 µM
same,viability at 100 µM,[1],20.6%
CC1(C)C=Cc2c(O)c(Cc3c(O)c4c(c(C(=O)/C=C/c5cccc(O)c5O)c3O)OC(C)(C)C=C4)c(O)c(C(=O)/C=C/c3cccc(O)c3O)c2O1,viability at 100 µM,[1],77.5%
CC1(C)C=Cc2c(O)cc(O)c(C(=O)/C=C/c3ccc(O)c(O)c3O)c2O1,viability at 100 µM,[1],84%
CC1(C)C=Cc2c(O)cc(O)c(C(=O)/C=C/c3ccc(O)cc3O)c2O1,viability at 100 µM,[1],24.1%
CC1(C)C=Cc2c(O)c(Cc3c(O)c4c(c(C(=O)/C=C/c5ccc(O)cc5)c3O)OC(C)(C)C=C4)c(O)c(C(=O)/C=C/c3ccc(O)cc3)c2O1,viability at 100 µM,[1],44.9%
CC1(C)C=Cc2c(O)c(Cc3c(O)c4c(c(C(=O)/C=C/c5ccc(O)c(O)c5O)c3O)OC(C)(C)C=C4)c(O)c(C(=O)/C=C/c3ccc(O)c(O)c3O)c2O1,Activity,PC-12 [5],1.1%
same,Activity,PC-12 [6],251.45 U/L
same,Activity,PC-12 [7],0.5%
same,EC50,[8],0.54 µM
same,viability at 100 µM,[1],85.2%
same,Activity,PC-12 [9],Active
same,Activity,[10],105.71 µmol
same,Activity,[11],62.8 ng/L
same,viability at 10 µM,PC-12 [12],95.6%
same,Activity,[13],648 mgequiv/mmol
same,Activity,PC-12 [14],2.7%
CC(C)=CCc1c(O)cc(O)c(C(=O)/C=C/c2ccc(O)cc2)c1O [DEMETHYLXANTHOHUMOL],Activity,Rattus norvegicus [2],Toxic
same,Activity,Rattus norvegicus [3],Toxic
same,IC50 at 48 h,[4],18.9 µM
O=C(O)c1cc(O)c(O)c(O)c1 [GALLIC ACID],Activity,PC-12 [5],0.5%
same,Activity,PC-12 [6],326.59 U/L
same,Activity,PC-12 [7],4.2%
same,EC50,[8],0.35 µM
same,viability at 100 µM,[1],88.9%
same,Activity,[10],99.73 µmol
same,Activity,[11],85.7 ng/L
same,viability at 10 µM,PC-12 [12],81.9%
same,Activity,[13],531 mgequiv/mmol
same,Activity,PC-12 [14],13.4%
